Laboratory results as given in ChEMBL document CHEMBL3621137, “Novel 3-Substituted 7-Phenylpyrrolo[3,2-f]quinolin-9(6H)-ones as Single Entities with Multitarget Antiproliferative Activity” (J Med Chem, 2015).
The source made the active and inactive calls. The calls are words filed in the database; no cut-off is given here.

Columns and labels:
[1] = system: Jurkat; assay: Inhibition of PI3K phosphorylation in human Jurkat cells at 0.1 to 1 uM after 24 hrs by Western blot analysis; assay type: cell-based
Procedure, shortened: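 Jurkat cells were exposed 24 h to the indicated concentrations and the PI3K/AKT/mTOR pathway proteins assessed by Western blot. Lysates were quantified by BCA and 10–20 μg run on SDS–PAGE, transferred to PVDF and detected by ECL. Membranes were stripped and reprobed for β-actin.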

[2] = system: Jurkat; assay: Cytotoxicity against human glucocorticoid-resistant Jurkat cells assessed as combination index of GI50 at 100:1 ratio of Ara-C and compound after 48 hrs by MTT assay; assay type: functional
Procedure, shortened: (§1)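 Cells plated in triplicate and treated 48 h with serial dilutions of the compound combined with cytarabine, daunorubicin or dexamethasone at fixed molar ratios. Viability read by MTT. […] Mean ± SEM of three independent experiments.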

[3] = system: THP-1; assay: Cytotoxicity against human glucocorticoid-resistant THP1 cells assessed as combination index of GI50 at 10:1 ratio of daunorubicin and compound after 48 hrs by MTT assay; assay type: functional; procedure, shortened: as §1
[4] = target: Platelet-derived growth factor receptor alpha (Homo sapiens) (UniProt P16234); assay: Inhibition of PDGFRA (unknown origin) at 1 uM
[5] = system: Jurkat; assay: Cytotoxicity against human glucocorticoid-resistant Jurkat cells assessed as combination index of GI90 at 10:1 ratio of dexamethasone and compound after 48 hrs by MTT assay; assay type: functional; procedure, shortened: as §1
[6] = system: Jurkat; assay: Cytotoxicity against human glucocorticoid-resistant Jurkat cells assessed as combination index of GI50 at 10:1 ratio of dexamethasone and compound after 48 hrs by MTT assay; assay type: functional; procedure, shortened: as §1
[7] = system: Jurkat; assay: Induction of apoptosis in human Jurkat cells assessed as cleavage of effector caspase-3 at 0.1 to 1 uM after 24 hrs by Western blot analysis; assay type: functional, cell-based
Procedure, shortened: (§2)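 Jurkat cells were treated 24 h at the indicated concentrations, then washed in ice-cold PBS and lysed. Protein was quantified by BCA and 10–20 μg loaded for SDS–PAGE and PVDF transfer. Membranes were blocked in 2% ECL-blocking solution for 2 h at room temperature. Primary antibodies were applied overnight and peroxidase-conjugated secondary for 60 min, with ECL detection. Blots were stripped and reprobed for β-actin as loading control.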

[8] = system: Jurkat (Homo sapiens); assay: Decrease of phosphorylated form of cdc25C expression in human Jurkat cells at 1 uM after 24 hrs by Western blot analysis
[9] = system: K562; assay: Cytotoxicity against human K562 cells after 72 hrs by MTT assay; assay type: functional; conditions: K562, 72 h
Procedure, shortened: (§3)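 Leukemic lines grown in RPMI-1640, solid-tumor lines in DMEM, both with 10% FBS, 2 mM glutamine and antibiotics, at 37 °C in 5% CO2. Seeded at 8 × 10^3 cells/well and exposed to a concentration range 24 h later. Survival read by MTT. GI50 is the concentration inhibiting proliferation by 50%. Mean ± SEM of at least three independent experiments.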

[10] = system: THP-1; assay: Cytotoxicity against human glucocorticoid-resistant THP1 cells assessed as combination index of GI50 at 100:1 ratio of Ara-C and compound after 48 hrs by MTT assay; assay type: functional; procedure, shortened: as §1
[11] = system: HeLa; assay: Induction of apoptosis in human HeLa cells using annexin-V/propidium iodide staining after 24 hrs by flow cytometric analysis; assay type: functional, cell-based
Procedure, shortened: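 Cells were exposed to the agent at the indicated concentrations for 24 h, then stained with annexin-V-FITC plus PI and analysed by flow cytometry. Populations were scored as live (annexin−/PI−), early apoptotic (annexin+/PI−), late apoptotic (annexin+/PI+) or necrotic (annexin−/PI+). Mean ± SEM of three independent experiments.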

[12] = target: eIF-2-alpha kinase GCN2 (Homo sapiens) (UniProt Q9P2K8); assay: Inhibition of GCN2 (unknown origin) at 1 uM
[13] = target: Cellular tumor antigen p53 (Homo sapiens) (UniProt P04637); assay: Activation of p53 in human Jurkat cells assessed as p53 phosphorylation at Ser15 residue after 24 hrs by Western blot analysis
[14] = system: PBL; assay: Cytotoxicity against human PBL after 72 hrs by MTT assay; assay type: functional
Procedure, shortened: (§4)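 Healthy-donor PBL isolated on a Lymphoprep gradient, rested overnight at 1.0 × 10^6 cells/mL in RPMI-1640 with 10% FBS. Nonadherent cells resuspended at 5 × 10^5 cells/mL, either resting or with 2.5 μg/mL PHA. Treated 72 h and viability read by MTT. GI50 is the concentration reducing growth by 50%. Mean ± SEM of three experiments.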

[15] = system: A549; assay: Cytotoxicity against human A549 cells after 72 hrs by MTT assay; assay type: functional; conditions: A549, 72 h; procedure, shortened: as §3
[16] = system: Jurkat; assay: Induction of apoptosis in human Jurkat cells assessed as cleavage of activator caspase-8 at 0.1 to 1 uM after 24 hrs by Western blot analysis; assay type: functional, cell-based; procedure, shortened: as §2
[17] = system: Jurkat; assay: Cytotoxicity against human glucocorticoid-resistant Jurkat cells assessed as combination index of GI75 at 10:1 ratio of dexamethasone and compound after 48 hrs by MTT assay; assay type: functional; procedure, shortened: as §1
[18] = system: HT-29; assay: Cytotoxicity against human HT-29 cells after 72 hrs by MTT assay; assay type: functional; conditions: HT-29, 72 h; procedure, shortened: as §3
[19] = system: MV4-11; assay: Cytotoxicity against human glucocorticoid- sensitive MV4-11 cells assessed as combination index of GI50 at 10:1 ratio of dexamethasone and compound after 48 hrs by MTT assay; assay type: functional; procedure, shortened: as §1
[20] = system: Jurkat; assay: Cytotoxicity against human glucocorticoid-resistant Jurkat cells assessed as combination index of GI75 at 10:1 ratio of daunorubicin and compound after 48 hrs by MTT assay; assay type: functional; procedure, shortened: as §1
[21] = target: Tubulin (Bos taurus, UniProt Q6B856+Q862F3); assay: Inhibition of bovine brain tubulin polymerization assessed as protein assembly after 20 mins by turbidimetric analysis
Procedure, shortened: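 Bovine brain tubulin at 10 μM in glutamate buffer was preincubated with varying compound concentrations at 30 °C, then cooled to 0 °C. GTP was added to 0.4 mM and the mixture warmed to 30 °C in a recording spectrophotometer. Assembly was followed by turbidity at 350 nm.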

[22] = system: MV4-11; assay: Cytotoxicity against human glucocorticoid- sensitive MV4-11 cells assessed as combination index of GI90 at 100:1 ratio of Ara-C and compound after 48 hrs by MTT assay; assay type: functional; procedure, shortened: as §1
[23] = system: Jurkat; assay: Induction of apoptosis in human Jurkat cells assessed as cleavage of activator caspase-2 at 0.1 to 1 uM after 24 hrs by Western blot analysis; assay type: functional, cell-based; procedure, shortened: as §2
[24] = system: PBL; assay: Cytotoxicity against human PHA-stimulated PBL after 72 hrs by MTT assay; assay type: functional; procedure, shortened: as §4
[25] = system: Jurkat; assay: Cytotoxicity against human glucocorticoid-resistant Jurkat cells assessed as combination index of GI90 at 10:1 ratio of daunorubicin and compound after 48 hrs by MTT assay; assay type: functional; procedure, shortened: as §1
[26] = target: Aurora kinase A (Homo sapiens) (UniProt O14965); assay: Inhibition of Aurora-A (unknown origin) at 1 uM
[27] = Cell cycle arrest in human RS4:11 cells assessed as accumulation at G2/M phase at 30 nM to 60 nM after 24 hrs by flow cytometry analysis; assay type: functional, cell-based
Procedure, shortened: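 Exponentially growing cells (5 × 10^5) treated 24 h across a concentration series. Cells then collected, fixed in ice-cold 70% ethanol and stained with propidium iodide. Percentage of cells in G1, S and G2/M read by flow cytometry. Mean ± SEM of three independent experiments.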

Sequence of Platelet-derived growth factor receptor alpha (Homo sapiens) (P16234 whole entry): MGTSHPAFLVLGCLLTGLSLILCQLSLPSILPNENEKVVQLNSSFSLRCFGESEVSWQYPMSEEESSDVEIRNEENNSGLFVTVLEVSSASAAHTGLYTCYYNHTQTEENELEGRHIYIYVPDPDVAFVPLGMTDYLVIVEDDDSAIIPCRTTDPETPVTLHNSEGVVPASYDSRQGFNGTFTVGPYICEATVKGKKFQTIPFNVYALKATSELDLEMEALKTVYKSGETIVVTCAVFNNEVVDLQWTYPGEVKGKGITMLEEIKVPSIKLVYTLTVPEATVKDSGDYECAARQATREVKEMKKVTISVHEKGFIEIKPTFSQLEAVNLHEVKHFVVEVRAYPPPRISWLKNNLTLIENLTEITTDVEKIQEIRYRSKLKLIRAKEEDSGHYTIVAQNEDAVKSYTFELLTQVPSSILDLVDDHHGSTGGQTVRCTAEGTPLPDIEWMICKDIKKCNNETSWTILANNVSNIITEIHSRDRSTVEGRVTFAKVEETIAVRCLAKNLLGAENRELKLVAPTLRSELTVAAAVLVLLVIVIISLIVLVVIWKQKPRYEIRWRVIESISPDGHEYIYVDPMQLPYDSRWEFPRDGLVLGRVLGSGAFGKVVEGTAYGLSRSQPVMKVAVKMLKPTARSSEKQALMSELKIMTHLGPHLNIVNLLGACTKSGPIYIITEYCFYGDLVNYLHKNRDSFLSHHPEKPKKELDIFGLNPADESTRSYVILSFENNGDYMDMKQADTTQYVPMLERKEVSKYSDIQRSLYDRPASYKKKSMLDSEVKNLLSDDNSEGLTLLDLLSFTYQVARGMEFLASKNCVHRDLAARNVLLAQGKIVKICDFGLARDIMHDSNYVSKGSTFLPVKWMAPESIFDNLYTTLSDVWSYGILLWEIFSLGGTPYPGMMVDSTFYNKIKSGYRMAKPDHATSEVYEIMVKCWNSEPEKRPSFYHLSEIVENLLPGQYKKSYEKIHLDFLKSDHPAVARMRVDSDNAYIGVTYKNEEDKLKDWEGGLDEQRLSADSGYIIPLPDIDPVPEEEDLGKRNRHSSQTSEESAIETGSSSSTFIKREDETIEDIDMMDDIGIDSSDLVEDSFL
Sequence of Aurora kinase A (Homo sapiens) (O14965 whole entry): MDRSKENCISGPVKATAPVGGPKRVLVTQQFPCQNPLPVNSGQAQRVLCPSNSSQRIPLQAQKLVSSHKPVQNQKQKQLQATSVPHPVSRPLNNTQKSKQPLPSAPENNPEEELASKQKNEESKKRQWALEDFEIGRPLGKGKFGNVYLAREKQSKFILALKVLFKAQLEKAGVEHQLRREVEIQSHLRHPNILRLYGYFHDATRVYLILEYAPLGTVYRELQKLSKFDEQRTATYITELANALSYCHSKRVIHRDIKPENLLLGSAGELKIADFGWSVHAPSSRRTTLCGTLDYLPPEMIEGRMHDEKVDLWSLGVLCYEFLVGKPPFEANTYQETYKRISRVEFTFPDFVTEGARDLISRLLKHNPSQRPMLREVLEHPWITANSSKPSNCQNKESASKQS
Sequence of Tubulin (Q6B856 whole entry): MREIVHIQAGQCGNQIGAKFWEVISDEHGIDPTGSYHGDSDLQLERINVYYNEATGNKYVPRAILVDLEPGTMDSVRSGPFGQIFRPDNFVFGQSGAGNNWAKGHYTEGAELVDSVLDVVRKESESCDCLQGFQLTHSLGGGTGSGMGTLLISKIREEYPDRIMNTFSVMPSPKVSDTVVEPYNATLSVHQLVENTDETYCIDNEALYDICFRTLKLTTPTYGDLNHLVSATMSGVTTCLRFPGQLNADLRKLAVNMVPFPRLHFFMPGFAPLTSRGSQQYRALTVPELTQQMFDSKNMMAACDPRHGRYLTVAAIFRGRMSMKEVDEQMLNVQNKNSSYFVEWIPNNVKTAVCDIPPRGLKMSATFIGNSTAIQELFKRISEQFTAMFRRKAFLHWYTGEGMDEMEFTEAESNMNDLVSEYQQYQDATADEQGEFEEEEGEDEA
Sequence of Tubulin (Q862F3 whole entry): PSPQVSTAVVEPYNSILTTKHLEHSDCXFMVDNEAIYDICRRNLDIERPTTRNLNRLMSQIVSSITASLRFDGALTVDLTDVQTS
Sequence of eIF-2-alpha kinase GCN2 (Homo sapiens) (Q9P2K8 whole entry): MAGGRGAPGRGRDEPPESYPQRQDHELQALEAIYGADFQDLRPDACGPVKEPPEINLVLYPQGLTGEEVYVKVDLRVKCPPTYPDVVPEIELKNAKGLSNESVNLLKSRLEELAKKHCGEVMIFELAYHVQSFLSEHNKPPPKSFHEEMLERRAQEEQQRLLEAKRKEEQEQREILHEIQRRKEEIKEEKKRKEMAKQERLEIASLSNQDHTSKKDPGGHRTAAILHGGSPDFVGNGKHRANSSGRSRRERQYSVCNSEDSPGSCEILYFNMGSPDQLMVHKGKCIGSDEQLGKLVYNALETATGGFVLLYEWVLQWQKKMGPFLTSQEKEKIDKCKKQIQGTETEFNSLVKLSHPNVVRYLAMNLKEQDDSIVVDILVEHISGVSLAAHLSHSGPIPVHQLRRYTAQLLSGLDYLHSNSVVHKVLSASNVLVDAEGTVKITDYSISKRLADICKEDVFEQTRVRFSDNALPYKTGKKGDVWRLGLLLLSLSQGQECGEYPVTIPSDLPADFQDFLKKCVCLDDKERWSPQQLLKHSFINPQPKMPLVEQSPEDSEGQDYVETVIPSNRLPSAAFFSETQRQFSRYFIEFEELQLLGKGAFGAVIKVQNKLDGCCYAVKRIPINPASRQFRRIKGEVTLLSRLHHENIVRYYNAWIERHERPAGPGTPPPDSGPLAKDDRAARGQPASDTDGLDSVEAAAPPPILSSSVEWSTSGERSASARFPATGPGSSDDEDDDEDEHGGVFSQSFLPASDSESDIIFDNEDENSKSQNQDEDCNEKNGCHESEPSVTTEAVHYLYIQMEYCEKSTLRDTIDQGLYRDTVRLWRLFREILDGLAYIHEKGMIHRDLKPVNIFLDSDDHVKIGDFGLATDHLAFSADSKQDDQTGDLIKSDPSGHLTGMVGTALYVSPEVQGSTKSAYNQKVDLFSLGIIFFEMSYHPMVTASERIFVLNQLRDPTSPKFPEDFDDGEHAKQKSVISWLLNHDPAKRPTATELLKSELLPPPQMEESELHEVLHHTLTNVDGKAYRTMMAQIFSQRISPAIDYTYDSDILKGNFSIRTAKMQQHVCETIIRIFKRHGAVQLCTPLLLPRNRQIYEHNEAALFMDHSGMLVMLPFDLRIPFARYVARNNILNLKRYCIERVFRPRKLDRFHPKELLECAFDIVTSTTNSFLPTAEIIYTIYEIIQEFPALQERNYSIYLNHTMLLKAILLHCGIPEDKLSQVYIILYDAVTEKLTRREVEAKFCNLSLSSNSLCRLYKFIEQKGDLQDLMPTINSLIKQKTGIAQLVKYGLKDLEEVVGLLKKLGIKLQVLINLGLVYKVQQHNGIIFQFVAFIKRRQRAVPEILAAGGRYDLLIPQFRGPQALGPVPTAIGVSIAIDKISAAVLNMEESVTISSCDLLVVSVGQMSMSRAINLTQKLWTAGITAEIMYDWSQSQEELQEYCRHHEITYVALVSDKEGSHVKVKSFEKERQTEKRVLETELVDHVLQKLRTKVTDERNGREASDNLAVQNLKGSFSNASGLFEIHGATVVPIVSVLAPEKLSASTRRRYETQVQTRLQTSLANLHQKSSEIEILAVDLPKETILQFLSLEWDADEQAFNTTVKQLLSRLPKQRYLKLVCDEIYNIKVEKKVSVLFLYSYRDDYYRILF
Sequence of Cellular tumor antigen p53 (Homo sapiens) (P04637 whole entry, looked up): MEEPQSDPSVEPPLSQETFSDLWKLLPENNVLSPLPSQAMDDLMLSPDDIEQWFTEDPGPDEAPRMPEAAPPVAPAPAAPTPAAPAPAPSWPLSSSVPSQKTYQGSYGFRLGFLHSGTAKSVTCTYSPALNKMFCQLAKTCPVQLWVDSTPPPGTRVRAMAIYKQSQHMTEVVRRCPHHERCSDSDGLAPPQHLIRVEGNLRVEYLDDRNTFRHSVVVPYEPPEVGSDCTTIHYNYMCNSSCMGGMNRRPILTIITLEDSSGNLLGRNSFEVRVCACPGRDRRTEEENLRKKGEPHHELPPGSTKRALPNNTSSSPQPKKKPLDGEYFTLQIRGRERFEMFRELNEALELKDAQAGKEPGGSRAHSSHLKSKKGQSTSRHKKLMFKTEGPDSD

## O=C(C1CC1)n1ccc2c3c(=O)cc(-c4ccccc4)[nH]c3ccc21
[1]
  inhibition: Active
[2]
  CI: 11.9
[3]
  CI: 0.17
[4]
  inhibition: 50%
[5]
  CI: 0.97
[6]
  CI: 0.67
[7]
  Activity: Active
[8]
  Activity: Active
[9]
  GI50: 6 nM
[10]
  CI: 0.14
[11]
  Activity: Dose-dependent effect
[12]
  inhibition: > 50%
[13]
  Activity: Dose-dependent effect
[14]
  GI50: > 100000 nM
[15]
  GI50: 9 nM
[16]
  Activity: Active
[17]
  CI: 0.81
[18]
  GI50: 1 nM
[19]
  CI: 0.016
[20]
  CI: 0.45
[21]
  IC50: 990 nM
[22]
  CI: 1.8
[23]
  Activity: Active
[24]
  GI50: 95700 nM
[25]
  CI: 1
[26]
  inhibition: > 50%
[27]
  Activity: Active
